Each structure is given as a SMILES string. Active and inactive are the calls of the source. The rule behind the calls is not given here.

We go through five compounds from ChEMBL document CHEMBL3421571, “N-Oxide derivatives of 3-(3-pyridyl)-2-phosphonopropanoic acids as potential inhibitors of Rab geranylgeranylation” (Bioorg Med Chem Lett, 2015).

Assay [1] can be described thus: Inhibition of recombinant GGTase 2 (unknown origin) using recombinant Rab1A and [3H]GGPP as substrate after 20 mins in presence of recombinant REP-2 by liquid scintillation counting analysis. More on the design: species or system Homo sapiens.
Assay [2] relates to RPMI-8226. Put plainly: Induction of apoptosis in human RPMI8226 cells assessed as increase in PARP cleavage at 5 mM incubated for 48 hrs by immunoblot method. The assay is classed as functional, cell-based. In a few lines: (§1)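 RPMI-8226 myeloma cells exposed 48 h to lovastatin (20 μM) or bisphosphonates (5 mM), untreated cells as reference. Whole-cell lysates made in RIPA buffer, membrane (detergent) fraction by Triton X-114 partitioning; immunoblotting with β-tubulin (lysate) or calnexin (detergent fraction) as loading controls. Rap1a antibody recognizes only unprenylated protein. Blots representative of two independent experiments.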

Assay [3] relates to RPMI-8226. As to the kind of experiment: Induction of endoplasmic reticulum stress in human RPMI8226 cells assessed as increase in calnexin cleavage at 5 mM incubated for 48 hrs by immunoblot method. It is filed as functional, cell-based.
The subject of assay [4] is RPMI-8226. Put plainly: Inhibition of GGTase 2 in human RPMI8226 cells assessed as disruption of monoclonal protein trafficking by measuring accumulation of intracellular lambda light chain at 5 mM incubated for 48 hrs by ELISA. It is filed as cell-based. In a few lines:
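RPMI-8226 cells treated 48 h with lovastatin (20 μM) or bisphosphonates (5 mM); intracellular lambda light chain quantified by ELISA, expressed as percentage of untreated control (mean + SD, n=3); unpaired two-tailed t-test against untreated cells.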

Assay [5] deals with RPMI-8226. Put plainly: Induction of apoptosis in human RPMI8226 cells assessed as increase in caspase-3 cleavage at 5 mM incubated for 48 hrs by immunoblot method. The assay is classed as functional, cell-based. In a few lines:
as §1

For assay [6], the target named is T1, Farnesyl pyrophosphate synthase (Homo sapiens, UniProt P14324).
T1 sequence (P14324 whole entry): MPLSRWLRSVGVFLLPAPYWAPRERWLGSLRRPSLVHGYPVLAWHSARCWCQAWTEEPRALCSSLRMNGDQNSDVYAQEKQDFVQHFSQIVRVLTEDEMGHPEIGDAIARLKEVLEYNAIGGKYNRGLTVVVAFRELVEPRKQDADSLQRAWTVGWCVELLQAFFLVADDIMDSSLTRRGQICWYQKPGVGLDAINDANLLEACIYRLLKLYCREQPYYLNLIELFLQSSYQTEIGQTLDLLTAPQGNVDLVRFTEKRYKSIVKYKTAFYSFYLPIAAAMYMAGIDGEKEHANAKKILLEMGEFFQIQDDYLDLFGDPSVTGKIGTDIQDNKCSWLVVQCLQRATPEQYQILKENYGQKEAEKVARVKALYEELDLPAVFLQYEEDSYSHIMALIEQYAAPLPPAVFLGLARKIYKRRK
Put plainly: Inhibition of recombinant FDPS (unknown origin) assessed as decrease in […] level using GPP and [14C]IPP as substrate treated with enzyme for 10 mins prior to substrate challenge for 30 mins by liquid scintillation counting analysis.

Assay [7] has as its system RPMI-8226. As to the kind of experiment: Inhibition of GGTase 2 in human RPMI8226 cells assessed as reduction in membrane bound Rab6 protein at 5 mM incubated for 48 hrs by immunoblot method. It is filed as cell-based. In a few lines: as §1
For assay [8], the target named is Geranylgeranyl transferase type I (Homo sapiens) (UniProt P49354+P53609). Put plainly: Inhibition of GGTase 1 in human RPMI8226 cells assessed as unmodified Rap1a accumulation at 5 mM incubated for 48 hrs by immunoblot method. It is filed as cell-based. As to conditions: RPMI-8226. In a few lines:
as §1

Assay [9] relates to RPMI-8226. As to the kind of experiment: Induction of apoptosis in human RPMI8226 cells assessed as increase in PARP cleavage at 20 uM incubated for 48 hrs by immunoblot method. It is filed as functional, cell-based. In a few lines: as §1
The test system of assay [10] is RPMI-8226. Put plainly: Induction of apoptosis in human RPMI8226 cells assessed as increase in caspase-3 cleavage at 20 uM incubated for 48 hrs by immunoblot method. The assay is classed as functional, cell-based. The gist of the method:
as §1

Consider `O=C(O)C(Cc1cccnc1)P(=O)(O)O` (stereo unspecified), for which the IC50 came out at 1.1 mM in [1] and 1 mM in [6]. In addition, the outcome in the assay with RPMI-8226 [2], with RPMI-8226 [3] and in the assay on RPMI-8226 [5] was Active. For the same compound, the inhibition result (in the assay on RPMI-8226 [4]; in assay [8]) was “inactive” in each case. In addition, in the assay with RPMI-8226 [7], the inhibition result was “Active”.
`CC[C@H](C)C(=O)O[C@H]1C[C@@H](C)C=C2C=C[C@H](C)[C@H](CC[C@@H]3C[C@@H](O)CC(=O)O3)[C@H]21`: the result in the assay on RPMI-8226 [9] and in the assay on RPMI-8226 [10] was Active.
Turning to `O=C(O)C(Cc1ccc[n+]([O-])c1)P(=O)(O)O` (stereo unspecified), the IC50 in assay [1] is 0.8 mM; in assay [6], greater than 2 mM. Besides, the result with RPMI-8226 [2], in the assay on RPMI-8226 [3] and in the assay with RPMI-8226 [5] was Active. Further, the inhibition result (with RPMI-8226 [4]; in the assay on RPMI-8226 [7]; in [8]) was “inactive” in each case.
For `O=C(O)C(O)(Cc1cccnc1)P(=O)(O)O` (stereo unspecified), the IC50 is 0.7 mM in assay [1] and 0.2 mM in assay [6]. In addition, the result in the assay with RPMI-8226 [2], in the assay with RPMI-8226 [3] and in the assay with RPMI-8226 [5] was Active. Besides, the inhibition result with RPMI-8226 [4] and in the assay with RPMI-8226 [7] was “Active” in each case. Further, in [8], the inhibition entry is “inactive”.
`O=C(O)C(O)(Cc1ccc[n+]([O-])c1)P(=O)(O)O` (stereo unspecified): the values for the IC50 in assay [1] and in [6] were 1.8 mM and 2 mM, respectively. Besides, the inhibition result in the assay on RPMI-8226 [4] and in the assay on RPMI-8226 [7] was “Active” throughout. Also, the inhibition result in assay [8] was “inactive”.
